Tests used:
[1] = biological target: 5-hydroxytryptamine receptor 2B (Homo sapiens, UniProt P41595); test: Agonist activity at human 5HT2B receptor expressed in HEK293 cells assessed as intracellular IP3 accumulation; format: functional, cell-based
Outline: (§1)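 Functional agonist assay read out as [3H]phosphoinositol turnover; potency expressed as pEC50.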

[2] = biological target: 5-hydroxytryptamine receptor 2A (Homo sapiens, UniProt P28223); test: Agonist activity at human 5HT2A receptor expressed in HEK293 cells assessed as intracellular IP3 accumulation; format: functional, cell-based; outline: as §1
[3] = biological target: T1, 5-hydroxytryptamine receptor 2C (Homo sapiens, UniProt P28335); test: Agonist activity at human 5HT2C receptor expressed in HEK293 cells assessed as intracellular IP3 accumulation; format: functional, cell-based; outline: as §1
T1 sequence (P28335 whole entry): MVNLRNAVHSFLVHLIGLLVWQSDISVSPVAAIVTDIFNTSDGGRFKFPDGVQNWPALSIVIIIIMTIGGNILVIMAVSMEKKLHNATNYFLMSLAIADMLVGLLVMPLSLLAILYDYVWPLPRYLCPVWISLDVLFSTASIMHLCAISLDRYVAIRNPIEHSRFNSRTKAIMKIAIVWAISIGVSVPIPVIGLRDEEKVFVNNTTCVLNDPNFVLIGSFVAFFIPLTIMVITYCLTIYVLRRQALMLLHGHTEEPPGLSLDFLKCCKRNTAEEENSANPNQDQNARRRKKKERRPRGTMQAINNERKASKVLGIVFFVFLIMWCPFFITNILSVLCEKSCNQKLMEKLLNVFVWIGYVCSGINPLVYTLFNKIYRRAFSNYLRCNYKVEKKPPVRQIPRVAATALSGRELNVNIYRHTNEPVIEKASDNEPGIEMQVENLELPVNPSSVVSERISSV

Homo sapiens = organism: Homo sapiens; test: Selectivity ratio of pEC50 for human 5HT2B to pEC50 for human 5HT2C
[4] = biological target: Serotonin 2 receptors; 5-HT2a & 5-HT2c (Homo sapiens) (UniProt P28223+P28335); test: Selectivity ratio of pEC50 for human 5HT2A to pEC50 for human 5HT2C
Rattus norvegicus [5] = test: Reduction of food intake in Sprague-Dawley rat at 50 umol/kg, po after 2 hrs relative to control; format: functional
Outline: (§2)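 Male Sprague-Dawley rats, caged singly, kept 2 weeks on a reverse light cycle, freely fed, eight per group. Oral gavage of vehicle or compound 1 h before the dark cycle. Food intake measured 2 h postdose and compared with vehicle control.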

Rattus norvegicus [6] = test: Reduction of food intake in Sprague-Dawley rat at 25 umol/kg, po after 2 hrs relative to control; format: functional; outline: as §2
Rattus norvegicus [7] = test: Reduction of food intake in Sprague-Dawley rat at 100 umol/kg, po after 2 hrs relative to control; format: functional; outline: as §2
Rattus norvegicus [8] = test: Reduction of food intake in Sprague-Dawley rat at 12.5 umol/kg, po after 2 hrs relative to control; format: functional; outline: as §2
[9] = Oral bioavailability in Sprague-Dawley rat at 10 mg/kg; format: ADME, organism-based; settings: in vivo
[10] = Cmax in Sprague-Dawley rat at 10 mg/kg, po; format: ADME, organism-based; set-up: dose 10 mg/kg, route oral; settings: in vivo
Rattus norvegicus [11] = test: Reduction of body weight in Sprague-Dawley rat at 18 mg/kg, po, qd after 28 days relative to control; format: functional; set-up: scale not given: the % may be the effect or the level left
Outline: (§3)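 Adult male Sprague-Dawley rats (250–400 g), caged separately with free access to food and water. Oral gavage of vehicle or drug for 28 days, with arms of 9, 18 and 36 mg/kg twice daily and 18 mg/kg once daily. Daily food intake and body weight recorded and compared with vehicle control.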

[12] = Half life in Sprague-Dawley rat at 10 mg/kg, po; format: ADME, organism-based; set-up: dose 10 mg/kg, route oral; settings: in vivo
Rattus norvegicus [13] = test: Reduction of body weight in Sprague-Dawley rat at 9 mg/kg, po, bid after 28 days relative to control; format: functional; set-up: scale not given: the % may be the effect or the level left; outline: as §3
[14] = Clearance in Sprague-Dawley rat at 5 mg/kg, iv; format: ADME, organism-based; set-up: dose 5 mg/kg, route intravenous; settings: in vivo
Rattus norvegicus [15] = organism: Rattus norvegicus; test: Reduction of food intake in Sprague-Dawley rat after 6 hrs relative to control; format: functional
Outline: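 Male Sprague-Dawley rats, individually caged after 2 weeks on a reverse light cycle, freely fed, eight per group. Dosed by oral gavage 1 h before the dark cycle. Food intake measured 6 h postdose versus vehicle-treated rats.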

[16] = AUC (0-infinity) in Sprague-Dawley rat at 10 mg/kg, po; format: ADME, organism-based; set-up: time infinity, dose 10 mg/kg, route oral; settings: plasma
Rattus norvegicus [17] = test: Reduction of body weight in Sprague-Dawley rat at 18 mg/kg, po, bid after 28 days relative to control; format: functional; set-up: scale not given: the % may be the effect or the level left; outline: as §3
[18] = Tmax in Sprague-Dawley rat at 10 mg/kg, po; format: ADME, organism-based; set-up: dose 10 mg/kg, route oral; settings: in vivo
Rattus norvegicus [19] = test: Reduction of body weight in Sprague-Dawley rat at 36 mg/kg, po, bid after 28 days relative to control; format: functional; set-up: scale not given: the % may be the effect or the level left; outline: as §3
[20] = AUC (0-infinity) in Sprague-Dawley rat at 5 mg/kg, iv; format: ADME, organism-based; set-up: time infinity, dose 5 mg/kg, route intravenous; settings: plasma
[21] = Volume of distribution at steady state in Sprague-Dawley rat at 5 mg/kg, iv; format: ADME, organism-based; set-up: dose 5 mg/kg, route intravenous; settings: in vivo, read-out: Vdss
[22] = Half life in Sprague-Dawley rat at 5 mg/kg, iv; format: ADME, organism-based; set-up: dose 5 mg/kg, route intravenous; settings: in vivo

Sequence of 5-hydroxytryptamine receptor 2A (P28223 whole entry): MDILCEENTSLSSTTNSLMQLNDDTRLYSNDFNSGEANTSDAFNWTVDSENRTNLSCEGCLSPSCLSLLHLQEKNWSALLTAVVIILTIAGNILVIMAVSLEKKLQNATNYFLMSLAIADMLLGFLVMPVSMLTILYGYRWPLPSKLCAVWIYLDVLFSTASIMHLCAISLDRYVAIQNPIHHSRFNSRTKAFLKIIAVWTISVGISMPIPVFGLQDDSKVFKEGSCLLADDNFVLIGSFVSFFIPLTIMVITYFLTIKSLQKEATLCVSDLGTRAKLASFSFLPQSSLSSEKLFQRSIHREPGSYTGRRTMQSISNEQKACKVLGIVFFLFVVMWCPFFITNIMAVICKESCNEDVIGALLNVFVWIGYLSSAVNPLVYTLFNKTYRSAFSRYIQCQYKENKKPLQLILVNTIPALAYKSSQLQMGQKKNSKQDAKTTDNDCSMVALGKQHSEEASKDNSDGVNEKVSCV
Sequence of Serotonin 2 receptors; 5-HT2a & 5-HT2c (Homo sapiens) (P28223 whole entry, looked up, one chain of several): as the sequence (P28223 whole entry) above
Sequence of 5-hydroxytryptamine receptor 2B (P41595 whole entry): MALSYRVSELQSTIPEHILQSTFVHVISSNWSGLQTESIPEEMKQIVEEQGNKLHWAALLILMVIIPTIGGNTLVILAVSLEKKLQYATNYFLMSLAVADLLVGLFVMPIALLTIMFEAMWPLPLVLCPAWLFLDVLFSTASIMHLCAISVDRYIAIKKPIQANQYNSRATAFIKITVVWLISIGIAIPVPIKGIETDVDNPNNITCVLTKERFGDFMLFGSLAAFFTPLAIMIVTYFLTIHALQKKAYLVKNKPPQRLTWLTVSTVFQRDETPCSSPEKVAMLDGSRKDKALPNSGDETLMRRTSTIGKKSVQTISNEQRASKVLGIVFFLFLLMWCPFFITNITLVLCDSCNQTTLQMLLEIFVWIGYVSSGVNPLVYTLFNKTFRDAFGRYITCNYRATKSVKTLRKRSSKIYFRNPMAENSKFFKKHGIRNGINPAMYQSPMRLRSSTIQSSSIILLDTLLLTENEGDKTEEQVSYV

| Structure (SMILES) | EC50 [1] [nM] | EC50 [2] [nM] | EC50 [3] [nM] | Selectivity ratio (Homo sapiens) | Selectivity ratio [4] | inhibition in vivo at 50 µmol/kg (Rattus norvegicus [5]) [%] | inhibition in vivo at 25 µmol/kg (Rattus norvegicus [6]) [%] | inhibition in vivo at 100 µmol/kg (Rattus norvegicus [7]) [%] | other results |
| --- | --- | --- | --- | --- | --- | --- | --- | --- | --- |
| CC1CNCCc2ccc(Cl)c(F)c21 (racemic) | 2510 | 794 | 20 | 2.1 | 1.6 |  |  |  |  |
| CC1CNCCc2cc(Cl)c(Cl)cc21 (racemic) | 50.1 | 20 |  | 1.1 | 0.7 | 44 | 33 | 60 |  |
| CC1CNCCc2ccc(Cl)c(Cl)c21 (racemic) | 1580 | 200 | 7.94 | 2.3 | 1.4 |  |  |  |  |
| C[C@@H]1CNCCc2ccc(C(F)(F)F)cc21 | 794 | 100 | 10 | 1.9 | 1 | 45 | 18 |  | inhibition in vivo at 12.5 µmol/kg (Rattus norvegicus [8]): 16% |
| C[C@H](N)Cn1ccc2cc(F)c(Cl)cc21 | 1.58 | 50.1 | 3.98 | -0.4 | 1.1 |  |  |  |  |
| COc1cc2c(cc1Cl)C(C)CNCC2 (single isomer, unassigned; form 2) [listing 1 of 2 here] | 39.8 | 31.6 | 6.31 |  |  | 66 | 60 | 77 |  |
| COc1cc2c(cc1Cl)C(C)CNCC2 (single isomer, unassigned; form 1) [listing 1 of 2 here] |  |  |  | 1.7 | 1.4 |  |  |  |  |
| COc1ccc2c(c1)C(C)CNCC2 (racemic) | 5010 | 251 | 200 |  |  |  |  |  |  |
| CC1CNCCc2cc(Cl)ccc21 (racemic) | 501 | 158 | 25.1 | 1.3 | 0.8 |  |  |  |  |
| C[C@@H]1CNCCc2ccc(Cl)c(Cl)c21 | 1260 | 126 | 3.16 | 2.6 | 1.6 | 41 | 19 | 69 |  |
| COc1cc2c(cc1Cl)C(C)CNCC2 (racemic) [listing 1 of 2 here] |  |  |  | 0.9 | 0.9 |  |  |  |  |
| CC1CNCCc2ccccc21 (racemic) | 3980 |  | 316 |  |  |  |  |  |  |
| CC[C@H]1CNCCc2ccc(Cl)cc21 | 251 | 251 | 39.8 | 0.8 | 0.8 |  |  |  |  |
| C[C@H]1CNCCc2ccc(Cl)cc21 [LORCASERIN] |  |  |  |  |  | 77 | 58 | 82 | bioavailability [9]: 86%; Cmax [10]: 260 ng/mL; Activity (Rattus norvegicus [11]): 17.02%; half-life [12]: 222 min; Activity (Rattus norvegicus [13]): 15.75%; inhibition in vivo at 12.5 µmol/kg (Rattus norvegicus [8]): 34%; clearance [14]: 102 mL/min/kg; ED50 (Rattus norvegicus [15]): 18 mg/kg; AUC(0-inf) [16]: 1400 ng·h/mL; Activity (Rattus norvegicus [17]): 14.03%; Tmax [18]: 30 min; Activity (Rattus norvegicus [19]): 8.5%; AUC(0-inf) [20]: 800 ng·h/mL; Vd [21]: 18 L/kg; half-life [22]: 186 min |
| COc1cc2c(cc1Cl)C(C)CNCC2 (single isomer, unassigned; form 1) [listing 2 of 2 here] | 398 | 200 | 7.94 |  |  | 36 | 32 | 43 |  |
| COc1cc2c(cc1Cl)C(C)CNCC2 (single isomer, unassigned; form 2) [listing 2 of 2 here] |  |  |  | 0.8 | 0.7 |  |  |  |  |
| CC1CNCCc2ccc(Cl)cc21 (racemic) |  |  |  |  |  | 62 | 52 | 81 |  |
| CC1CNCCc2cccc(Cl)c21 (racemic) | > 10000 | > 10000 | 794 |  |  |  |  |  |  |
| CC1CNCCc2cc(F)c(Cl)cc21 (racemic) | 316 | 63.1 | 6.31 | 1.7 | 1 | 41 | 30 | 58 |  |

| Structure (SMILES) | EC50 [1] [nM] | EC50 [2] [nM] | EC50 [3] [nM] | Selectivity ratio (Homo sapiens) | Selectivity ratio [4] | inhibition in vivo at 50 µmol/kg (Rattus norvegicus [5]) [%] | inhibition in vivo at 25 µmol/kg (Rattus norvegicus [6]) [%] | inhibition in vivo at 100 µmol/kg (Rattus norvegicus [7]) [%] | other results |
| --- | --- | --- | --- | --- | --- | --- | --- | --- | --- |
| CC1CNCCc2ccc(Br)cc21 (racemic) | 2000 | 501 | 10 | 2.3 | 1.7 |  |  |  |  |
| CC1CNCCc2ccc(C(F)(F)F)cc21 (racemic) | 794 |  | 6.31 | 2.1 | 1.2 |  |  |  |  |
| CC[C@@H]1CNCCc2ccc(Cl)cc21 | 631 | 316 | 20 | 1.5 | 1.2 |  |  |  |  |
| C[C@H]1CNCCc2cc(Cl)c(Cl)cc21 | 39.8 | 10 | 3.98 | 1 | 0.4 | 40 | 16 | 66 |  |
| C[C@H]1CNCCc2ccc(C(F)(F)F)cc21 | 501 | 126 | 7.94 | 1.8 | 1.2 | 41 | 22 |  | inhibition in vivo at 12.5 µmol/kg (Rattus norvegicus [8]): 14% |
| C[C@H](N)Cc1cccc(C(F)(F)F)c1 [NORDEXFENFLURAMINE] | 15.8 | 200 | 25.1 | -0.2 | 0.9 |  |  |  |  |
| CC1(C)CNCCc2ccc(Cl)cc21 | > 10000 | 1580 | 200 |  |  |  |  |  |  |
| Clc1ccc2c(c1)CCNCC2 |  | 100 | 12.6 | 1.9 | 0.9 | 68 | 63 | 85 |  |
| CC1CNCCc2c(Cl)cccc21 (racemic) | > 10000 | > 10000 | 794 |  |  |  |  |  |  |
| C[C@@H]1CNCCc2ccc(Cl)c(F)c21 | > 10000 | 1000 | 3.98 | > 3.4 | 2.4 |  |  |  |  |
| C[C@H]1CNCCc2ccc(Cl)c(Cl)c21 | > 10000 | 2510 | 316 |  |  |  |  |  |  |
| CC1CNCCc2ccc(F)cc21 (racemic) | > 10000 |  | 398 |  |  |  |  |  |  |
| COc1ccc2c(c1)CCNCC2C (racemic) | > 10000 | > 10000 | 1260 |  |  |  |  |  |  |
| c1ccc2c(c1)CCNCC2 | > 10000 | > 10000 | 3160 |  |  |  |  |  |  |
| CC1CNCCc2c(Cl)cc(Cl)cc21 (centres undefined) | 794 | 126 |  | 1.6 | 0.8 |  |  |  |  |
| COc1cc2c(cc1Cl)C(C)CNCC2 (racemic) [listing 2 of 2 here] | 63.1 | 63.1 | 7.94 |  |  | 52 | 38 | 71 |  |
| COc1cc2c(cc1Cl)CCNCC2C (racemic) | 200 | 100 | 50.1 | 0.6 | 0.3 |  |  |  |  |
| C[C@@H]1CNCCc2ccc(Cl)cc21 |  |  |  |  |  | 41 | 26 | 73 | inhibition in vivo at 12.5 µmol/kg (Rattus norvegicus [8]): 7% |
| C[C@@H]1CNCCc2cc(Cl)c(Cl)cc21 | 251 | 100 | 7.94 | 1.5 | 1.1 | 58 | 54 | 74 |  |
